{"data": "Experimental data pooled from the literature", "target": "Serine/threonine-protein kinase Nek6 (NEK6, Homo sapiens, UniProt Q9HC98)", "note": "Compare with care: the assays were run in different laboratories."}
{"Structure (SMILES)": "Cc1cnn2ncc(-c3ccnc(N(C)C)n3)c2c1", "test": "binding", "setting": "1 µM", "remaining binding [%]": 100}
{"Structure (SMILES)": "c1cncc(-c2cccc(Nc3nccc(NC4CCCCC4)n3)c2)c1", "test": "binding, competition with immobilised ligand", "setting": "10 µM", "remaining binding [%]": 71}
{"Structure (SMILES)": "COc1ccc2c(O[C@@H]3C[C@H]4C(=O)N[C@]5(C(=O)O)CC5/C=C\\CCCCC[C@H](NC(=O)OC5CCCC5)C(=O)N4C3)cc(-c3csc(NC(=O)C(C)C)n3)nc2c1C (stereo partly shown)", "test": "cell-free assay, competition with immobilised ligand", "setting": "1 µM", "remaining binding [%]": 98}
{"Structure (SMILES)": "C[C@@H]1CCN(c2nccc(-c3cnn4ncccc34)n2)C1", "test": "binding", "setting": "1 µM", "remaining binding [%]": 100}
{"Structure (SMILES)": "CSc1cccnc1N1CCN(Cc2nc3ccccc3[nH]2)CC1", "test": "cell-free assay, competition with immobilised ligand", "setting": "1 µM", "remaining binding [%]": 98}
{"Structure (SMILES)": "O=C(NCC1CCOCC1)c1n[nH]cc1NC(=O)c1c(F)cccc1F", "test": "binding, competition with immobilised ligand", "setting": "1 µM", "remaining binding [%]": 90}
{"Structure (SMILES)": "O=C(N[C@H]1CCCCC/C=C\\C2C[C@@]2(C(=O)O)NC(=O)[C@@H]2C[C@@H](Oc3ccncc3)CN2C1=O)OC1CCCC1 (stereo partly shown)", "test": "binding, competition with immobilised ligand", "setting": "1 µM", "remaining binding [%]": 87}
{"Structure (SMILES)": "N[C@@H]1CCN(c2nccc(-c3cnn4ncccc34)n2)C1", "test": "binding", "setting": "1 µM", "remaining binding [%]": 100}
{"Structure (SMILES)": "O=C(NCCCN1CCOCC1)c1ccc(Nc2ncc(Cl)c(-c3ccc(Cl)s3)n2)cc1", "test": "binding, competition with immobilised ligand", "setting": "1 µM", "remaining binding [%]": 2.5}
{"Structure (SMILES)": "COc1cc(-c2cn(C3CCc4ccccc4N(CC(F)(F)F)C3=O)nn2)ccc1-n1ccc(C)n1 (stereo not shown)", "test": "cell-free assay, competition with immobilised ligand", "setting": "1 µM", "remaining binding [%]": 100}
{"Structure (SMILES)": "Nc1ncc2c(n1)-c1c([nH]c3ccc(C#CC4CC4)cc13)CCCC2", "test": "binding, competition with immobilised ligand", "setting": "1 µM", "remaining binding [%]": 90}
{"Structure (SMILES)": "O=C(c1ccc(Nc2nccc(-c3cc4ccccc4s3)n2)cc1)N1CCC(N2CCCC2)CC1", "test": "binding, competition with immobilised ligand", "setting": "1 µM", "remaining binding [%]": 87}
{"Structure (SMILES)": "CNC(=O)[C@@H]1CC[C@@H](n2c(-c3ccc4cnccc4c3)nc3ccc(C(=O)NCc4cccc(C(N)=O)c4)cc32)C1", "test": "binding, competition with immobilised ligand", "setting": "1 µM", "remaining binding [%]": 97}
{"Structure (SMILES)": "CN(CCCC(F)(F)F)c1nccc(-c2cnn3ncccc23)n1", "test": "binding", "setting": "1 µM", "remaining binding [%]": 100}
{"Structure (SMILES)": "Cc1cnc(Nc2ccc(C(=O)N3CCC(N4CCCC4)CC3)cc2)nc1-c1cc2ccccc2s1", "test": "binding, competition with immobilised ligand", "setting": "1 µM", "remaining binding [%]": 10}
{"Structure (SMILES)": "CC1=C(C#N)[C@@H](c2ccc3[nH]nc(C)c3c2)C(C#N)=C(c2ccc(Cl)cc2)N1", "test": "cell-free assay, competition with immobilised ligand", "setting": "1 µM", "remaining binding [%]": 100}
{"Structure (SMILES)": "CN(C)c1ncc(F)c(-c2cnn3ncccc23)n1", "test": "binding", "setting": "1 µM", "remaining binding [%]": 99}
{"Structure (SMILES)": "C[C@@H](c1cccc(C#N)c1)n1cc(Cl)cc(C(N)=O)c1=N", "test": "cell-free assay, competition with immobilised ligand", "setting": "1 µM", "remaining binding [%]": 79}
{"Structure (SMILES)": "C[C@@H](c1ccc(-n2cnc3c(N)ncnc32)cc1)N1CCc2nn(C)c(Cc3ccccc3)c2C1=O", "test": "binding, competition with immobilised ligand", "setting": "0.1 µM", "remaining binding [%]": 90}
{"Structure (SMILES)": "c1cnn2ncc(-c3ccnc(N4CCC45COC5)n3)c2c1", "test": "binding", "setting": "1 µM", "remaining binding [%]": 94}
{"Structure (SMILES)": "CCC(=O)N[C@H]1CC[C@@H](C(=O)N(C)c2ccc(-c3nc4ccccc4o3)cc2)C1", "test": "cell-free assay, competition with immobilised ligand", "setting": "1 µM", "remaining binding [%]": 85}
{"Structure (SMILES)": "C=CC(=O)N1CCC(C(=O)NCC(=O)N2CCN(c3nc(-c4cnc(N)nc4C(F)F)nc(N4CCOCC4)n3)CC2)CC1", "test": "binding, competition with immobilised ligand", "setting": "1 µM", "remaining binding [%]": 95}
